Test results from PubChem BioAssay.
Inconclusive results are not listed.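 The calls were made as follows, unless noted: active = RAM network inhibition above 8.4% in each of two replicates, 3 SD over the compound average; inconclusive = above 8.4% inhibition in only one replicate; inactive = 8.4% inhibition or less in each replicate.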

Key:
[1] = S. cerevisiae growth inhibition in permissive medium (OD615), pilot counter-assay for S. cerevisiae lifespan shortening project, permissive growth control (AID 705;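 active = growth inhibition above 25% in both replicates, a cutoff set 3 SD above the mean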); settings: OD615, 24 h, at 10 µM, active compounds read high
How it was run: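 assay system = Saccharomyces cerevisiae strain carrying genetically modified DeaD replicative-lifespan system | medium = SC raffinose/galactose permissive medium | dosing = 10 µM single dose, 0.25% DMSO | schedule = 24 h compound exposure at 30 °C after 4 h pre-growth | measured by = OD at 615 nm | read-out basis = growth inhibition from lowered OD615 after 24 h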

[2] = S. cerevisiae growth inhibition in restrictive medium, OD615, pilot screen, restrictive growth control, yeast lifespan reduction project (AID 706;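 active = growth inhibition above a set limit, 3 SD over mean compound inhibition, in both replicates, cut at about 43% in these data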;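 also: modified DeaD lifespan yeast strain shifted to restrictive glucose medium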); settings: OD615, 48 h, at 10 µM, active compounds read high
How it was run: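 Buffer or medium: CSMM-D glucose medium. Material: genetically modified Saccharomyces cerevisiae, DeaD replicative lifespan assay strain. Times: 48 h compound exposure at 30 °C. Measured by: optical density at 615 nm.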

[3] = doxorubicin toxicity protection in MRP-1 cells – H69AR cells, CellTiter-Glo, duplicate, MRP-1 activator project, pilot screen (AID 807;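 active = viability increase at or above a cutoff of the median across tested compounds plus 3 SD, cut at about 8.5% in these data, passing the limit was not always enough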;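 also: compound pretreatment 18-22 h then 72 h combined with doxorubicin; 0% = doxorubicin alone and 100% = vehicle without doxorubicin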); settings: H69AR viability with doxorubicin, CellTiter-Glo luminescence; at 10 µM; active compounds read high
[4] = viability of PTEN-null HCT116 cells – cell-based, HCT116 clonal line, CellTiter-Glo, pilot screen (AID 824;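 active = viability at or below 27.92% in each of two runs, the all-compound median minus 4 SD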;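 also: 0% = 20 µM Hyamine control and 100% = vehicle cell control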); settings: HCT116 PTEN-deleted viability, 60 h, at 10 µM, active compounds read low
[5] = RAM pathway blockade in budding yeast – dse1pr::URA3 reporter, 5-FOA selection, pilot screen (AID 869;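 active = inhibition over a set limit, the all-compound mean plus 3 SD, in both replicate runs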;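 also: 0% = DMSO wells with no growth and 100% = 10 µM 1-NA-PP1 with full growth; RAM network block rescues cells from 5-FOA so hits raise OD615 growth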); settings: S. cerevisiae dse1pr::URA3 5-FOA growth, OD615, 2 d; at 10 µM; active compounds read high; strain carries analog-sensitive mutant Cbk1 kinase
[6] = RAM signaling pathway blockade in yeast – S. cerevisiae, Pdr1DBD-CYC8 efflux-inhibited sensitized strain, primary screen (AID 1298);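 also: 0% = DMSO untreated cells without growth and 100% = 10 µM 1-NA-PP1 full growth; higher means more yeast growth rescued from 5-FOA killing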; settings: S. cerevisiae cbk1-as DSE1-URA3 strain, 5-FOA growth OD615, 2 d; at 50 µM; active compounds read high

CCOC(=O)N1CCN(C(=O)CS(=O)(=O)c2cn(Cc3ccccc3C)c3ccccc23)CC1
inactive: growth inhibition [1] -9.04% | growth inhibition [2] -6% | viability increase [3] -2.26% | viability [4] 94% | inhibition [5] 2.09% | RAM network inhibition [6] 8.81%

CCOC(=O)CNS(=O)(=O)CCN1C(=O)c2ccccc2C1=O
inactive: growth inhibition [1] -8.36% | growth inhibition [2] -4.12% | viability increase [3] 0.26% | viability [4] 94.3% | inhibition [5] 2.52% | RAM network inhibition [6] 0.77%

NS(=O)(=O)c1ccc(NC(=O)COC(=O)CCNC(=O)NC23CC4CC(CC(C4)C2)C3)cc1
inactive: growth inhibition [1] -10.4% | growth inhibition [2] -4.2% | viability increase [3] 0.2% | viability [4] 98.6% | inhibition [5] 0.55% | RAM network inhibition [6] 3.28%

COc1cc(C(=O)NCc2ccc3c(c2)OCO3)ccc1OCc1c(C)noc1C
inactive: growth inhibition [1] 2.15% | growth inhibition [2] -2.32% | viability increase [3] -1.5% | viability [4] 95.1% | inhibition [5] 2.5% | RAM network inhibition [6] 3.79%

CCOC(=O)N1CCN(C(=O)c2oc3ccc(S(=O)(=O)N4CCOCC4)cc3c2C)CC1
inactive: growth inhibition [1] -6.53% | growth inhibition [2] -12.6% | viability increase [3] -4.64% | viability [4] 99.9% | inhibition [5] 2.71% | RAM network inhibition [6] 4.61%

COc1ccc(OC)c(NC(=O)C(CC(C)C)NC(=O)C2CCCCC2)c1 (stereo not drawn)
inactive: growth inhibition [1] -5.08% | growth inhibition [2] 11.6% | viability increase [3] -5.29% | viability [4] 86% | inhibition [5] 1.02% | RAM network inhibition [6] 3.18%

COc1ccc(CCNC(=O)CN(c2ccc(OC)c(OC)c2)S(C)(=O)=O)cc1OC
inactive: growth inhibition [1] -1.96% | growth inhibition [2] -7.65% | viability increase [3] 0.32% | viability [4] 106% | inhibition [5] 0.98% | RAM network inhibition [6] 1.49%

CCOC(=O)N1CCN(C(=O)C(CC(C)C)NC(=O)C2CCCCC2)CC1 (stereo not drawn)
inactive: growth inhibition [1] -11.7% | growth inhibition [2] -4.5% | viability increase [3] -2.13% | viability [4] 101% | inhibition [5] 0.455% | RAM network inhibition [6] 1.59%

CCOC(=O)c1cc2c(=O)n3ccccc3nc2n(CCOC)c1=NC(=O)c1ccncc1
inactive: growth inhibition [1] -1.34% | growth inhibition [2] -11.8% | viability increase [3] -5.7% | viability [4] 99.6% | inhibition [5] 0.96% | RAM network inhibition [6] 5.99%

O=C(CN(C1CCCCC1)S(=O)(=O)c1ccccc1)N1CCCC1
inactive: growth inhibition [1] -9.43% | growth inhibition [2] -3.8% | viability increase [3] -2.08% | viability [4] 100% | inhibition [5] 0.885% | RAM network inhibition [6] 2.77%

CC1Cc2ccccc2N1Cc1nc2scc(-c3cccs3)c2c(=O)[nH]1 (stereo not drawn)
inactive: growth inhibition [1] 1.81% | growth inhibition [2] 0.44% | viability increase [3] -3.6% | viability [4] 95.3% | inhibition [5] 1.77% | RAM network inhibition [6] 5.16%

C(=C\CSc1nnnn1-c1ccccc1)/CSc1nnnn1-c1ccccc1
inactive: growth inhibition [1] -9.57% | growth inhibition [2] -3.65% | viability increase [3] -1.58% | viability [4] 87.6% | inhibition [5] 3.83% | RAM network inhibition [6] 10%

C/C(CC(O)c1ccc2ccccc2n1)=N/O (stereo not drawn)
inactive: growth inhibition [1] 1.34% | growth inhibition [2] 1.94% | viability increase [3] -0.7% | viability [4] 103% | inhibition [5] 0.445% | RAM network inhibition [6] 1.08%

Cc1c(C(=O)NCc2ccc3c(c2)OCO3)oc2ccc(S(=O)(=O)N3CCCC3)cc12
inactive: growth inhibition [1] -2.78% | growth inhibition [2] -4.95% | viability increase [3] -0.63% | viability [4] 66.1% | inhibition [5] 1.78% | RAM network inhibition [6] 4.67%

Cc1ccc(N(CC(=O)NCc2ccco2)S(=O)(=O)c2ccccc2)cc1
inactive: growth inhibition [1] -10.9% | growth inhibition [2] -7.57% | viability increase [3] -4.6% | viability [4] 87.2% | inhibition [5] 1.1% | RAM network inhibition [6] 1.9%

CCOC(=O)C1CCN(C(=O)c2cn(C)c(=O)c3cc(OC)c(OC)cc23)CC1
inactive: growth inhibition [1] -3.38% | growth inhibition [2] -10.2% | viability increase [3] -4.21% | viability [4] 98% | inhibition [5] 1% | RAM network inhibition [6] 3.95%

O=C(c1ccco1)c1n[nH]nc1-c1ccccc1
inactive: growth inhibition [1] -19.6% | growth inhibition [2] -5.81% | viability increase [3] -3.17% | viability [4] 102% | inhibition [5] 1.16% | RAM network inhibition [6] 1.94%

CCOc1ccccc1NC(=O)CSc1ccccc1
inactive: growth inhibition [1] -17.2% | growth inhibition [2] -2.58% | viability increase [3] -2.94% | viability [4] 85.8% | inhibition [5] 0.255% | RAM network inhibition [6] 2.06%
